Experimental data from ChEMBL document CHEMBL2034930, “Alkylidene branched lupane derivatives: synthesis and antitumor activity” (Eur J Med Chem, 2012).
Calls of active or inactive are those of the source. The calls are words filed in the database; no cut-off is given here.

Columns and labels:
A-431 = test: Cytotoxicity against human A431 cells after 96 hrs by SRB assay; type: functional, cell-based
Method in brief: (§1)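 Cells exposed to test compounds for 96 h, then viable cells measured by sulforhodamine B staining as a percentage of untreated controls. IC50 read from dose-response curves, averaged over at least three independent experiments. Compounds tested free and also encapsulated in soybean-lecithin liposomes extruded through a 100 nm polycarbonate membrane (hydrodynamic diameter 70-120 nm, Z-average 105 nm, encapsulation >96% by HPLC).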

8505C = test: Cytotoxicity against human 8505C cells after 96 hrs by SRB assay; type: functional, cell-based; method in brief: as §1
MCF7 = test: Cytotoxicity against human MCF7 cells after 96 hrs by SRB assay; type: functional, cell-based; method in brief: as §1
[1] = Solubility of the compound in water; type: physicochemical; conditions: buffer
[2] = Cytotoxicity against human Lipo cells after 96 hrs by SRB assay; type: functional, cell-based; method in brief: as §1
HT-29 = test: Cytotoxicity against human HT-29 cells after 96 hrs by SRB assay; type: functional, cell-based; method in brief: as §1
FaDu = test: Cytotoxicity against human FADU cells after 96 hrs by SRB assay; type: functional, cell-based; method in brief: as §1
HCT-116 = test: Cytotoxicity against human HCT116 cells after 96 hrs by SRB assay; type: functional, cell-based; method in brief: as §1
[3] = Cytotoxicity against human A253 cells after 96 hrs by SRB assay; type: functional, cell-based; method in brief: as §1
DLD-1 = test: Cytotoxicity against human DLD1 cells after 96 hrs by SRB assay; type: functional, cell-based; method in brief: as §1
[4] = Cytotoxicity against human 518A2 cells after 96 hrs by SRB assay; type: functional, cell-based; method in brief: as §1
SW-1736 = test: Cytotoxicity against human SW1736 cells after 96 hrs by SRB assay; type: functional, cell-based; method in brief: as §1
HCT-8 = test: Cytotoxicity against human HCT8 cells after 96 hrs by SRB assay; type: functional, cell-based; method in brief: as §1
NIH3T3 = test: Cytotoxicity against mouse NIH/3T3 cells after 96 hrs by SRB assay; type: cell-based; conditions: NIH3T3, 96 h; method in brief: as §1
SW480 [5] = test: Cytotoxicity against human SW480 cells after 96 hrs by SRB assay; type: functional, cell-based; method in brief: as §1
A549 [6] = test: Cytotoxicity against human A549 cells after 96 hrs by SRB assay; type: functional, cell-based; method in brief: as §1
A2780 = test: Cytotoxicity against human A2780 cells after 96 hrs by SRB assay; type: functional, cell-based; method in brief: as §1
A549 [7] = test: Induction of apoptosis in human A549 cells at 0.8 uM by acridine orange/ethidium bromide staining; type: functional, cell-based
SW480 [8] = test: Induction of apoptosis in human SW480 cells assessed as DNA laddering at 6 uM after 24 hrs; type: functional, cell-based
[9] = Homo sapiens, A-431, 96 h, read-out: IC50
[10] = Homo sapiens, 8505C, 96 h, read-out: IC50
[11] = Homo sapiens, MCF7, 96 h, read-out: IC50
[12] = Homo sapiens, Lipo, 96 h, read-out: IC50
[13] = Homo sapiens, HT-29, 96 h, read-out: IC50
[14] = Homo sapiens, FaDu, 96 h, read-out: IC50
[15] = Homo sapiens, HCT-116, 96 h, read-out: IC50
[16] = Homo sapiens, A253, 96 h, read-out: IC50
[17] = Homo sapiens, DLD-1, 96 h, read-out: IC50
[18] = Homo sapiens, 518A2, 96 h, read-out: IC50
[19] = Homo sapiens, SW-1736, 96 h, read-out: IC50
[20] = Homo sapiens, HCT-8, 96 h, read-out: IC50
[21] = Homo sapiens, SW480, 96 h, read-out: IC50
[22] = Homo sapiens, A549, 96 h, read-out: IC50
[23] = Homo sapiens, A2780, 96 h, read-out: IC50

| solubility [1] | Structure (SMILES) | IC50 (A-431; [9]) | IC50 (8505C; [10]) | IC50 (MCF7; [11]) | IC50 [2, 12] | IC50 (HT-29; [13]) | IC50 (FaDu; [14]) | IC50 (HCT-116; [15]) | IC50 [3, 16] | IC50 (DLD-1; [17]) | IC50 [4, 18] | IC50 (SW-1736; [19]) | IC50 (HCT-8; [20]) | IC50 (NIH3T3) | IC50 (SW480 [5]; [21]) | IC50 (A549 [6]; [22]) | IC50 (A2780; [23]) | further results |
| --- | --- | --- | --- | --- | --- | --- | --- | --- | --- | --- | --- | --- | --- | --- | --- | --- | --- | --- |
| Insoluble | C=C(C)[C@@H]1CC[C@]2(C(=O)OC)CC[C@]3(C)[C@H](CC[C@@H]4[C@@]5(C)C[C@@H](CS(=O)(=O)CCO)C(=O)C(C)(C)[C@@H]5CC[C@]43C)[C@@H]12 | 2.8 µM | 3.4 µM | 2.6 µM | 2.7 µM | 2.5 µM | 3.8 µM | 2.8 µM | 2.5 µM | 4.4 µM | 2.6 µM | 3.3 µM | 4 µM | 3.2 µM | 2.6 µM | 3.3 µM | 2.6 µM | – |
| Insoluble | C=C/C=C1/C[C@]2(C)[C@H]3CC[C@@H]4[C@H]5[C@H](C(=C)C)CC[C@]5(C(=O)OC)CC[C@@]4(C)[C@]3(C)CC[C@H]2C(C)(C)C1=O | 13 µM | 11.3 µM | 11.2 µM | 11.6 µM | 10.9 µM | 17 µM | 14.6 µM | 10.4 µM | 14.2 µM | 11.5 µM | 15 µM | 14 µM | 13.1 µM | 10.5 µM | 13 µM | 11.2 µM | – |
| Insoluble | C=C(C)[C@@H]1CC[C@]2(C(=O)OC)CC[C@]3(C)[C@H](CC[C@@H]4[C@@]5(C)C[C@@H](CC[N+](=O)[O-])C(=O)C(C)(C)[C@@H]5CC[C@]43C)[C@@H]12 | – | – | – | – | – | – | – | – | – | – | – | – | – | – | – | – | – |
| Insoluble | C=C(C)[C@@H]1CC[C@]2(C(=O)OC)CC[C@]3(C)[C@H](CC[C@@H]4[C@@]5(C)C[C@@H](CSCCO)C(=O)C(C)(C)[C@@H]5CC[C@]43C)[C@@H]12 | 1.7 µM | 2.3 µM | 1.5 µM | 1.8 µM | 1.4 µM | 2.5 µM | 1.9 µM | 1.5 µM | 2.5 µM | 1.5 µM | 2.1 µM | 2.5 µM | 2.1 µM | 1.5 µM | 2.1 µM | 1.6 µM | Activity (A549 [7]): Active; Activity (SW480 [8]): Active |
| Insoluble | C=C(C)[C@@H]1CC[C@]2(C(=O)OC)CC[C@]3(C)[C@H](CC[C@@H]4[C@@]5(C)C/C(=C\C)C(=O)C(C)(C)[C@@H]5CC[C@]43C)[C@@H]12 | 26.4 µM | 26.4 µM | 27.2 µM | 27.8 µM | > 30 µM | 22.4 µM | 24 µM | 21.6 µM | > 30 µM | > 30 µM | 21.9 µM | 17.2 µM | 29.1 µM | 16 µM | > 30 µM | 16.1 µM | – |
| Insoluble | C=C1C[C@]2(C)[C@H]3CC[C@@H]4[C@H]5[C@H](C(=C)C)CC[C@]5(C(=O)OC)CC[C@@]4(C)[C@]3(C)CC[C@H]2C(C)(C)C1=O | 4.9 µM | 5 µM | 4.4 µM | 4.6 µM | 5.9 µM | 7.7 µM | 4.5 µM | 4 µM | 6.4 µM | 4.2 µM | 4.9 µM | 9 µM | 4.9 µM | 4.5 µM | 5.1 µM | 5.1 µM | Activity (A549 [7]): Active; Activity (SW480 [8]): Active |

More lines, now with the values behind:

| Structure (SMILES) | solubility [1] | IC50 (A-431; [9]) | IC50 (8505C; [10]) | IC50 (MCF7; [11]) | IC50 [2, 12] | IC50 (HT-29; [13]) | IC50 (FaDu; [14]) | IC50 (HCT-116; [15]) | IC50 [3, 16] | IC50 (DLD-1; [17]) | IC50 [4, 18] | IC50 (SW-1736; [19]) | IC50 (HCT-8; [20]) | IC50 (NIH3T3) | IC50 (SW480 [5]; [21]) | IC50 (A549 [6]; [22]) | IC50 (A2780; [23]) | further results |
| --- | --- | --- | --- | --- | --- | --- | --- | --- | --- | --- | --- | --- | --- | --- | --- | --- | --- | --- |
| C=C(C)[C@@H]1CC[C@]2(C(=O)OC)CC[C@]3(C)[C@H](CC[C@@H]4[C@@]5(C)CCC(=O)C(C)(C)[C@@H]5CC[C@]43C)[C@@H]12 [METHYL BETULONATE] | Insoluble | – | – | – | – | – | – | – | – | – | – | – | – | – | – | – | – | – |
| C=C1C[C@]2(C)[C@H]3CC[C@@H]4[C@H]5[C@H](C(=C)C)CC[C@]5(C(=O)N5CCSCC5)CC[C@@]4(C)[C@]3(C)CC[C@H]2C(C)(C)C1=O | Insoluble | 1.4 µM | 1.5 µM | 1.4 µM | 1.5 µM | 1.6 µM | 1.6 µM | 1.3 µM | 1.4 µM | 1.5 µM | 1.5 µM | 1.5 µM | 1.5 µM | 1.9 µM | 1.5 µM | 1.5 µM | 1 µM | – |
| C=C(C)[C@@H]1CC[C@]2(C=O)CC[C@]3(C)[C@H](CC[C@@H]4[C@@]5(C)CCC(=O)C(C)(C)[C@@H]5CC[C@]43C)[C@@H]12 [BETULONAL] | Insoluble | – | – | – | – | – | – | – | – | – | – | – | – | – | – | – | – | – |
| C=C(C)[C@@H]1CC[C@]2(CO)CC[C@]3(C)[C@H](CC[C@@H]4[C@@]5(C)CC[C@H](O)C(C)(C)[C@@H]5CC[C@]43C)[C@@H]12 [BETULIN] | Insoluble | – | – | – | – | – | – | – | – | – | – | – | – | – | – | – | – | – |
| C=C1C[C@]2(C)[C@H]3CC[C@@H]4[C@H]5[C@H](C(=C)C)CC[C@]5(C=O)CC[C@@]4(C)[C@]3(C)CC[C@H]2C(C)(C)C1=O | Insoluble | 3 µM | 1.3 µM | 2.1 µM | 2.7 µM | 7.1 µM | 5.1 µM | 3.2 µM | 1 µM | 3.7 µM | 3.8 µM | 2.1 µM | 7.1 µM | 4.7 µM | 2.7 µM | 1.8 µM | 1.3 µM | – |
| C=C(C)[C@@H]1CC[C@]2(C(=O)O)CC[C@]3(C)[C@H](CC[C@@H]4[C@@]5(C)CCC(=O)C(C)(C)[C@@H]5CC[C@]43C)[C@@H]12 [BETUNOLIC ACID] | Insoluble | – | – | – | – | – | – | – | – | – | – | – | – | – | – | – | – | – |
| C=C(C)[C@@H]1CC[C@]2(C(=O)OC)CC[C@]3(C)[C@H](CC[C@@H]4[C@@]5(C)C[C@@]6(CCN=N6)C(=O)C(C)(C)[C@@H]5CC[C@]43C)[C@@H]12 | Insoluble | – | – | – | – | – | – | – | – | – | – | – | – | – | – | – | – | IC50 (A-431; a-431): > 30 µM; IC50 (8505C; 8505c): > 30 µM; IC50 (MCF7; mcf7): > 30 µmol; IC50 ([2]; lipo): > 30 µmol; IC50 (HT-29; ht-29): > 30 µmol; IC50 (FaDu; fadu): > 30 µM; IC50 (HCT-116; hct-116): > 30 µmol; IC50 ([3]; a253): > 30 µM; IC50 (DLD-1; dld-1): > 30 µM; IC50 ([4]; 518a2): > 30 µM; IC50 (SW-1736; sw-1736): > 30 µmol; IC50 (HCT-8; hct-8): > 30 µmol; IC50 (SW480 [5]; sw480): > 30 µmol; IC50 (A549 [6]; a549): > 30 µM; IC50 (A2780; a2780): > 30 µM |
